Measured values as given in ChEMBL document CHEMBL4229461 (Bioorg Med Chem, 2018).
The source made the active and inactive calls. No cut-off for these calls is given here.

How the values were obtained:
[1] = biological target: T1, Amyloid-beta precursor protein (Homo sapiens, UniProt P05067); test: Disruption of recombinant human amyloid beta (1 to 40) fibrils after 24 hrs by ThT fluorescence assay
[2] = biological target: T1, Amyloid-beta precursor protein; test: Disruption of recombinant human amyloid beta (1 to 40) fibrils after 2 hrs by ThT fluorescence assay
[3] = biological target: T1, Amyloid-beta precursor protein; test: Disruption of recombinant human amyloid beta (1 to 40) fibrils at 10 uM after 24 hrs by ThT fluorescence assay relative to control
Procedure, shortened: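 Aβ1-40 fibrils (10 μM in 150 mM MOPS, pH 6.9) incubated 24 h at 37 °C with compound at 10 μM. ThT added to 20 μM, 1 h at 37 °C in the dark, excitation 440 nm, emission 485 nm. Intensity normalized to fibrils alone. Triplicate, mean ± SD. Intrinsic compound fluorescence measured without peptide.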

HT-22 [4] = test: Cytoprotection against glutamate-induced excitotoxicity in mouse HT22 cells assessed as decrease in glutamate-induced cell cycle arrest at sub-G1 phase at 1 uM after 24 hrs by propidium iodide staining based flow cytometry; format: functional
Procedure, shortened: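 HT-22 cells (1.5 × 10^5 per well) co-treated 24 h with 2 mM glutamate plus compound at 1 μM, final DMSO 0.025%. Pelleted, PBS-washed, stained 30 min in PI solution (50 μg/mL PI, Triton, Na citrate). DNA content read by flow cytometry and the SubG1 fraction scored. Mean of three independent experiments ± SD.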

HT-22 [5] = test: Cytoprotection against glutamate-induced apoptosis in mouse HT22 cells assessed as decrease in Bax/Bcl2 ratio at 1 uM after 24 hrs by RT-PCR method; format: functional, cell-based
Procedure, shortened: (§1)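 HT-22 mouse hippocampal cells grown in high-glucose DMEM with 10% heat-inactivated FBS at 37 °C, 5% CO2. Compound (1 μM; DMSO stock, final DMSO 0.025%) added together with 2 mM glutamate for 24 h. Transcripts measured by qRT-PCR. iNOS or Bax/Bcl-2 ratio reported as fold change vs untreated control (set at 1) by the ΔΔCt method.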

HT-22 [6] = test: Cytoprotection against glutamate-induced excitotoxicity in mouse HT22 cells assessed as increase in cell viability at 1 uM after 24 hrs by optical microscopic assay; format: functional, cell-based
Procedure, shortened: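 Cells co-treated 24 h with 2 mM glutamate plus compound at 1 μM. Viable cells judged from optical microscope images.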

[7] = Cytotoxicity against mouse HT22 cells assessed as reduction in cell viability after 24 hrs by MTT assay; format: cell-based, HT-22
Procedure, shortened: (§2)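 HT-22 cells (5 × 10^3 per well) plated, then treated the next day for 24 h with compound in complete medium (1–25 μM range; 10 mM DMSO stock, final DMSO 0.025%; DMSO as negative control). MTT at 0.5 mg/mL final, 2 h, 37 °C; formazan solubilized, A570 read. Mean of at least three independent experiments ± SD.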

HT-22 [8] = test: Cytotoxicity against mouse HT22 cells assessed as reduction in cell viability at 5 uM after 24 hrs by MTT assay; format: cell-based; settings: ht-22, 24 h; procedure, shortened: as §2
HT-22 [9] = test: Cytoprotection against glutamate-induced oxidative stress in mouse HT22 cells assessed as decrease in iNOS mRNA level at 1 uM after 24 hrs by RT-PCR method; format: functional, cell-based; procedure, shortened: as §1
HT-22 [10] = test: Cytoprotection against glutamate-induced excitotoxicity in mouse HT22 cells assessed as increase in cell proliferation at 1 uM after 24 hrs by MTT assay; format: functional, cell-based
Procedure, shortened: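 HT-22 cells (5 × 10^3 per well) co-treated 24 h at 37 °C with 2 mM glutamate plus compound at 1 μM, final DMSO 0.025%. MTT added to 0.5 mg/mL final for 2 h, formazan dissolved in acidified isopropanol/NP40, A570 read. Proliferation relative to untreated control (100%). Mean of at least three independent experiments ± SD.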

HT-22 [11] = test: Cytotoxicity against mouse HT22 cells assessed as reduction in cell viability at 10 uM after 24 hrs by MTT assay; format: cell-based; settings: ht-22, 24 h; procedure, shortened: as §2
[12] = biological target: T1, Amyloid-beta precursor protein; test: Disruption of recombinant human amyloid beta (1 to 40) fibrils at 10 uM after 24 hrs by atomic force microscopic method
Procedure, shortened: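 10 μM Aβ1-40 fibrils plus 10 μM compound, incubated 24 h at 37 °C. Spread on fresh mica, adsorbed 5 min, water-washed, dried under nitrogen, imaged by AFM. No smoothing or noise reduction applied.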

T1 sequence (P05067 whole entry): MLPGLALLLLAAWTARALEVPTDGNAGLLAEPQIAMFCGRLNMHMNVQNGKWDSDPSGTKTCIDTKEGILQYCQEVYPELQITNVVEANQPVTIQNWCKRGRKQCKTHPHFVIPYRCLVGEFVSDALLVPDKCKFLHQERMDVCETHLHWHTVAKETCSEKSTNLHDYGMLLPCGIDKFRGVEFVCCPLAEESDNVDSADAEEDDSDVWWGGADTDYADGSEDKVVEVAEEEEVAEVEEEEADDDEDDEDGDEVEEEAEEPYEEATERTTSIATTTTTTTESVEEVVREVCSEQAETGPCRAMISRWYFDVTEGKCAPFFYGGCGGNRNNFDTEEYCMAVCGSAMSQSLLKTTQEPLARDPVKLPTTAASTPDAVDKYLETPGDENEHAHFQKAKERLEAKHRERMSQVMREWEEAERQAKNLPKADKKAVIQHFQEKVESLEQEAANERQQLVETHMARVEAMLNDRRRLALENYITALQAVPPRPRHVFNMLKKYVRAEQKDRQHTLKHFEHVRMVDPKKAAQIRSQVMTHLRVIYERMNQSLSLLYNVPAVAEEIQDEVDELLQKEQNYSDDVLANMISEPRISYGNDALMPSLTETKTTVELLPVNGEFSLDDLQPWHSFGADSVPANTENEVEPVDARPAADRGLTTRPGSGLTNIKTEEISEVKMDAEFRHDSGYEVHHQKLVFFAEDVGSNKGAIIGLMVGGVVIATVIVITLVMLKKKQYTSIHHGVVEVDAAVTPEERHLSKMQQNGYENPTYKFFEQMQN

**Q.** Which results are given for `COc1cc(/C=C/c2cc(/C=C/c3ccc(O)c(OC)c3)[nH]n2)ccc1O` [CURCUMIN PYRAZOLE]?
**A.** Activity [1]: Dose-dependent effect; DC50 ([1]; read-out: DC50): 1470 nM; Activity [2]: Dose-dependent effect; Activity [3]: > 75%

**Q.** For `COc1cc(/C=C/c2cc(C)[nH]n2)ccc1O`, which DC50 ([1]; read-out: DC50) is on record?
**A.** 38800 nM

**Q.** What about the Activity [3] of the same compound?
**A.** Active

**Q.** For `COc1cccc(/C=C/C(=O)/C=C(O)/C=C/c2cccc(OC)c2)c1`, which DC50 [1] is on record?
**A.** Not Active

**Q.** With `COc1cc(/C=C/c2cc(/C=C/c3ccc(OC(C)=O)c(OC)c3)[nH]n2)ccc1OC(C)=O` as the compound, how does the Activity (HT-22 [4]) read?
**A.** Active

**Q.** And the Activity (HT-22 [5])?
**A.** Active

**Q.** And the Activity (HT-22 [6])?
**A.** Active

**Q.** What about the MNTC at 24 h [7] of the same compound?
**A.** 1000 nM

**Q.** And the DC50 ([1]; read-out: DC50)?
**A.** 310 nM

**Q.** And the Activity (HT-22 [8])?
**A.** Toxic

**Q.** And the DC50 [2]?
**A.** 650 nM

**Q.** What about the Activity (HT-22 [9]) of the same compound?
**A.** Active

**Q.** And the Activity (HT-22 [10])?
**A.** Active

**Q.** What about the Activity [3] of the same compound?
**A.** > 75%

**Q.** What does the source list for `O=C(/C=C/c1ccccc1)/C(CCCN1C(=O)c2ccccc2C1=O)=C(O)/C=C/c1ccccc1`?
**A.** DC50 [1]: Not Active; Activity [3]: Active

**Q.** What does the source list for `COc1cc(/C=C/C(=O)/C(CCCN2C(=O)c3ccccc3C2=O)=C(O)/C=C/c2ccc(O)c(OC)c2)ccc1O`?
**A.** DC50 ([1]; read-out: DC50): 1160 nM; Activity [3]: > 75%

**Q.** With `COc1cc(/C=C/C(=O)CC(=O)/C=C/c2ccc(O)c(OC)c2)ccc1O` [CURCUMIN] as the compound, how does the Activity (HT-22 [11]) read?
**A.** Toxic

**Q.** And the Activity (HT-22 [4])?
**A.** Active

**Q.** What about the Activity (HT-22 [5]) of the same compound?
**A.** Active

**Q.** And the Activity (HT-22 [6])?
**A.** Active

**Q.** And the MNTC at 24 h [7]?
**A.** 1000 nM

**Q.** What about the Activity [1] of the same compound?
**A.** Dose-dependent effect

**Q.** What about the Activity [2] of the same compound?
**A.** Dose-dependent effect

**Q.** What about the Activity (HT-22 [9]) of the same compound?
**A.** Active

**Q.** What about the Activity (HT-22 [10]) of the same compound?
**A.** Active

**Q.** And the Activity [12]?
**A.** Active

**Q.** And the Activity [3]?
**A.** > 75%

**Q.** Which results are given for `C(=C\c1cc(/C=C/c2ccccc2)[nH]n1)/c1ccccc1`?
**A.** DC50 [1]: Not Active; Activity [3]: Active

**Q.** Which results are given for `COc1cc(/C=C/C(=O)/C=C(O)/C=C/c2ccc(OC(C)=O)c(OC)c2)ccc1OC(C)=O`?
**A.** Activity (HT-22 [4]): Active; Activity (HT-22 [5]): Active; Activity (HT-22 [6]): Active; MNTC at 24 h [7]: 1000 nM; DC50 ([1]; read-out: DC50): 1950 nM; Activity (HT-22 [8]): Toxic; DC50 [2]: 1000 nM; Activity (HT-22 [9]): Active; Activity (HT-22 [10]): Active

**Q.** For `COc1cc(/C=C/C(=O)/C=C(/C)O)ccc1O`, which DC50 [1] is on record?
**A.** Not Active

**Q.** What about the Activity [3] of the same compound?
**A.** Active

**Q.** Which results are given for `O=C(/C=C(O)/C=C/c1ccccc1)/C=C/c1ccccc1`?
**A.** DC50 [1]: Not Active; Activity [12]: inactive; Activity [3]: Active
